Three molecules from publication PMC12345971 (Computational and Structural Biotechnology Journal, 2025) can be followed below.

Data set [1] relates to 4 cancer cell lines (HepG2, HuCCA-1, A549, MOLT-3). The data set is described as follows: Cytotoxic assay, range over the four cancer cell lines. Type of data set: cell-based. The following applies: Homo sapiens, read-out: IC50, range over the tested cancer cell lines. In a few lines: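 Human HepG2 (DMEM), HuCCA-1 and A549 (Ham's F12), and MOLT-3 (RPMI-1640) were all in 10 % FBS. MRC-5 normal fibroblasts were in DMEM. Seeding was at 5 × 10³ – 2 × 10⁴ cells/well for 24 h at 37C. Serial dilutions of test compound (DMSO solvent) were given for 48 h. Adherent lines were read by MTT and MOLT-3 by XTT, absorbance 550 nm. IC50 is the concentration for 50 % growth inhibition.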

In data set [2] the test system is MOLT-3 lymphoblastic leukemia cell line. The data set is described as follows: Cytotoxic assay. Type of data set: cell-based, human. The following applies: for IC50: Homo sapiens. In short, it runs like this:
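MOLT-3 leukemia cells (passage 15–25) grown in RPMI-1640 with 2 mM L-glutamine, penicillin-streptomycin, sodium pyruvate, glucose, 10 % FBS. Seeding was at 5 × 10³ – 2 × 10⁴ cells/well, 24 h at 37C, 5 % CO₂. Serial dilutions of test compound in DMSO then given for 48 h. XTT read-out at 550 nm. Normal-cell comparator: MRC-5 in DMEM, MTT read-out. IC50 is the concentration for 50 % growth inhibition.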

Data set [3] can be described thus: Cytotoxicity against normal cell line. The format is cell-based. Particulars: human, MRC-5 normal fetal lung fibroblast cells.
Data set [4] deals with HepG2 hepatocellular carcinoma cell line. The data set is described as follows: Cytotoxic assay. The format is cell-based, human.
Data set [5] has as its system HuCCA-1 cholangiocarcinoma cancer cell line. The experiment in a line: Cytotoxic assay. Type of data set: cell-based, human. The following applies: IC50 for normal cell (MRC-5) / IC50 for cancer cell. In short, it runs like this:
(§1)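 A549 (passage 20–26) and HuCCA-1 (passage 115–121) kept in Ham's F12 with 2 mM L-glutamine, 100 U/mL penicillin-streptomycin, 10 % FBS; MRC-5 fibroblasts (passage 19–23) in DMEM, 10 % FBS. Cells seeded at 5 × 10³ – 2 × 10⁴/well in RPMI-1640 + 10 % FBS, 24 h at 37C, 5 % CO₂. DMSO-dissolved test compound added as serial dilutions, 48 h. MTT, absorbance 550 nm; IC50 = 50 % growth inhibition.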

Data set [6] deals with A549 lung carcinoma cell line. The data set is described as follows: Cytotoxic assay. Type of data set: cell-based, human. In a few lines:
as §1

Where [7] appears, read: IC50 for normal cell (MRC-5) / IC50 for cancer cell.

Where two headings read alike, the source gives them in different places.

Regarding `CC1=CC(=O)c2c(O)cccc2C1=O` [Compound 10, plumbagin], the IC50 is 1.38 to 13.6 µM in data set [1] and 1380 nM in data set [2] (MOLT-3, read-out: Experimental pIC50 MOLT-3 (converted)).

For `COc1cc([C@@H]2c3cc4c(cc3[C@@H](O[C@@H]3O[C@@H]5CO[C@@H](C)O[C@H]5[C@H](O)[C@H]3O)[C@H]3COC(=O)[C@H]23)OCO4)cc(OC)c1O` [Etoposide, etoposide], in data set [2] (MOLT-3, 48 h, read-out: IC50 MOLT-3), the IC50 came to 60 nM. For the same molecule, the “Selectivity index (SI) MOLT-3” value in data set [2] (setting [7]) amounted to 218.85. The molecule further yielded an IC50 at 48 h in data set [3] of 13.3 µM.

Turning to `COc1cccc2c1C(=O)c1c(O)c3c(c(O)c1C2=O)C[C@@](O)(C(=O)CO)C[C@@H]3O[C@H]1C[C@H](N)[C@H](O)[C@H](C)O1` [Doxorubicin, doxorubicin], the IC50 was 460 nM in data set [4] (Homo sapiens, HepG2, 48 h, read-out: IC50 HepG2, MTT, 48 h) and 310 nM in data set [6] (Homo sapiens, A549, 48 h, read-out: IC50 A549). Besides, the “Selectivity index (SI) HepG2” value in data set [4] (setting [7]) amounted to 2.02. Further, in data set [5], the “Selectivity index (SI) HuCCA-1” value came to 1.08. Besides, in data set [6] (setting [7]), the “Selectivity index (SI) A549” value worked out at 3.02. The IC50 at 48 h in data set [3] was 0.93 µM.
